The target of data set [1] is T1, human FAAH (Homo sapiens, UniProt O00519).
T1 sequence (O00519 1-579): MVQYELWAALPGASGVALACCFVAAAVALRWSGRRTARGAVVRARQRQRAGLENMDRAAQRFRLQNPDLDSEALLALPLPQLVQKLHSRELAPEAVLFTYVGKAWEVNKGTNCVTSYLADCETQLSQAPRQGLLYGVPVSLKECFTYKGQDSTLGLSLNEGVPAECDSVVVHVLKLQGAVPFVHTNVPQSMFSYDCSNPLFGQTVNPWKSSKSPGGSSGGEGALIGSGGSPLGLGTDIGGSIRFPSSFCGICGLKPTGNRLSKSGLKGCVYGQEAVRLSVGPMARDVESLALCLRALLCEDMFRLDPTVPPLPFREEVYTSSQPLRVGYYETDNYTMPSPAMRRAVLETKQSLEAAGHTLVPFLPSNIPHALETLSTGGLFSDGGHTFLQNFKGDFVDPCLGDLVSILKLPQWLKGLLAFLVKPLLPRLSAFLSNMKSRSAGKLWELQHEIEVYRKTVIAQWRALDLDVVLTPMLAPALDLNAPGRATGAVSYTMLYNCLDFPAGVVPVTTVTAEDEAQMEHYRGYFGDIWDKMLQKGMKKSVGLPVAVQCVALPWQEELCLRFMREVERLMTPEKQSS
The experiment in a line: FAAH fluorescent inhibition assay. The format is biochemical. The conditions noted are these: for decrease in activity/potency toward FAAH: compared to PF-750.

Data set [2] addresses T2, human sEH (Homo sapiens, UniProt P34913).
T2 sequence (P34913 1-555): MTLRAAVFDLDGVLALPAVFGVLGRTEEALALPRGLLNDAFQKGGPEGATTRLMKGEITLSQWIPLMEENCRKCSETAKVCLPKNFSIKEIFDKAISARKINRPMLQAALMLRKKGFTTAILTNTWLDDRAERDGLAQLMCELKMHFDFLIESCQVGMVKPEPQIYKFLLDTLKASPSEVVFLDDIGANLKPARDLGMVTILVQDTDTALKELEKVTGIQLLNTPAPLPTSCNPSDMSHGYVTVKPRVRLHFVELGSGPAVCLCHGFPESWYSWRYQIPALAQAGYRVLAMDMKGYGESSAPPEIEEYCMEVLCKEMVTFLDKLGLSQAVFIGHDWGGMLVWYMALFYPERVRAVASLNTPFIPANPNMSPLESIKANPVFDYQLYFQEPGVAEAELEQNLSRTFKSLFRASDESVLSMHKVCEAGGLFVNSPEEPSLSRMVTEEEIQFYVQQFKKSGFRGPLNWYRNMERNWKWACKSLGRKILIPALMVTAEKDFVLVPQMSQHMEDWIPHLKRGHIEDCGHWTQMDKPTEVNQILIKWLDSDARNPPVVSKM
Put plainly: sEH fluorescent inhibition assay. The format is biochemical. The conditions noted are these: compared to PF-750.

In data set [3] the test system is serine hydrolases. The experiment in a line: Activity-based protein profiling. The format is biochemical, mouse. The settings on record: mouse liver tissue homogenate, inhibitor 20 µM.
Data set [4] has as its target T3, serine hydrolases (Mus musculus, UniProt O08914).
T3 sequence (O08914 1-579): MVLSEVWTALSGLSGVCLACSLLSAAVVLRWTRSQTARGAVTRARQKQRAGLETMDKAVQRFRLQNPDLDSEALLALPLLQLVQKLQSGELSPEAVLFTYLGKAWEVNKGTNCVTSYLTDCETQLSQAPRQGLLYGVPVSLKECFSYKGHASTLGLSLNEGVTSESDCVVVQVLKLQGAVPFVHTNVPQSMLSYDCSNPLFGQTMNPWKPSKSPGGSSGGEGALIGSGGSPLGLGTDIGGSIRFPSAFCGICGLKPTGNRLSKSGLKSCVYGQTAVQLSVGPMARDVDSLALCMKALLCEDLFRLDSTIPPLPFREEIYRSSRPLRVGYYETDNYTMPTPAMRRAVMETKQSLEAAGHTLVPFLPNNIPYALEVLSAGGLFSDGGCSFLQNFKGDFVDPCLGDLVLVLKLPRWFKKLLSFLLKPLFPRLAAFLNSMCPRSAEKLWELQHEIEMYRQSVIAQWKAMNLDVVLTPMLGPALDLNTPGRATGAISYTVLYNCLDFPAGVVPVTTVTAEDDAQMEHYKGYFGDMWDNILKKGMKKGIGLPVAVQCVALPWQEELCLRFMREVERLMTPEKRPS
Put plainly: Activity-based protein profiling. The format is biochemical. The settings on record: mouse brain tissue homogenate, inhibitor 20 µM.

Data set [5] addresses T1, human FAAH. The experiment in a line: Ki and kinact determination on FAAH. The format is biochemical. An outline of the steps: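 Crude baculovirus-expressed recombinant FAAH (High Five cell S9 fraction in 50 mM Tris/HCl pH 8.0, 1 mM CHAPS, 10% glycerol). OMP (100 μM final) was mixed with a range of test compound concentrations and held 5 min at 37 °C.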
For the next data set, the target named is T4, rat FAAH (Rattus norvegicus, UniProt P97612).
T4 sequence (P97612 1-579): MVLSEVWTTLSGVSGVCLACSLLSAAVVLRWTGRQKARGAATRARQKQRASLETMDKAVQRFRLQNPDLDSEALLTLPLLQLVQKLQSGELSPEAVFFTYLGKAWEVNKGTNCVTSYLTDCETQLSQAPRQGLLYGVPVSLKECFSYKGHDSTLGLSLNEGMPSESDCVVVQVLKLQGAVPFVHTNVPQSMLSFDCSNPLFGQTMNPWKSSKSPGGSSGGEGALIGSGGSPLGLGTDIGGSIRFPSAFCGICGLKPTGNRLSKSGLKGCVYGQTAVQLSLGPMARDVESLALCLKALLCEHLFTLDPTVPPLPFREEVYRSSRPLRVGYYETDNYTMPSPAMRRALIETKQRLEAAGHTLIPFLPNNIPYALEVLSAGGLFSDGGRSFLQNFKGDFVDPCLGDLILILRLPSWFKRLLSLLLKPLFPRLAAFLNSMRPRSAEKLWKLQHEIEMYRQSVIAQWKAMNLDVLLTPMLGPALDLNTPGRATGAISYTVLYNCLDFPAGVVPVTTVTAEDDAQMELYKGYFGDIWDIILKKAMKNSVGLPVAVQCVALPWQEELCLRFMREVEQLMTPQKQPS
The experiment in a line: FAAH fluorescent inhibition assay, rat brain microsomes. The settings on record: FAAH IC50 (5 min pre-incubation), 5 min pre-incubation. The format is biochemical. An outline of the steps:
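Rat brain microsomes: tissue homogenized in 20 mM phosphate (pH 7.4, 5 mM EDTA), spun at 9000g for 20 min, then 100 000g for 1 h, and stored at −80 °C. OMP (100 μM final) in 0.1 M sodium phosphate pH 8, 0.1 mg/mL BSA, 2% DMSO, 37 °C. Fluorescence (ex 303/em 394 nm) read every 30 s for 10 min. No-enzyme background subtracted. IC50 from linear regression of log[I] vs % remaining activity; triplicates.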

The target of the next data set is T5, mouse FAAH (Mus musculus, UniProt O08914).
T5 sequence (O08914 1-579): T3 sequence (O08914 1-579)
Put plainly: FAAH fluorescent inhibition assay, mouse crude tissue homogenate. The format is biochemical. The settings on record: FAAH IC50 (5 min pre-incubation).

The nature of data set [6]: Cassette dosing pharmacokinetics in mice. The format is in vivo. The settings on record: male, Swiss Webster, mouse, whole blood, po, 1 mg/kg. In short, it runs like this: (§1)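 Test compounds were given as a cassette cocktail at 1 mg/kg each, p.o. in PEG300, to groups of 4 rats or 4 mice. Blood was taken by tail vein at set intervals and group averages were used.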
The nature of data set [7]: Cassette dosing pharmacokinetics in rats. The format is in vivo. The conditions noted are these: male, Sprague-Dawley, rat, whole blood, po, 1 mg/kg. In short, it runs like this: as §1
Data set [8] deals with T2, human sEH. The experiment in a line: FRET-based displacement assay for inhibitor dissociation from sEH. The format is binding.

The structures appear in SMILES notation.

The results in this text go back to publication PMC6210075 (ACS Omega, 2018).

`O=C(Nc1ccccc1F)N1CCC(Cc2cnc3ccccc3c2)CC1` [compound 3]: the “decrease in activity/potency toward FAAH” value on human FAAH [1] was 3 fold.
In the case of `COc1ccc(NC(=O)N2CCC(Cc3ccc4ccccc4c3)CC2)cc1` [compound 8], the “increase in activity toward FAAH” value at human FAAH [1] (compared to 5 (3-quinoline)) worked out at 4 fold.
For `O=C(Nc1ccc(F)cc1)N1CCC(Cc2cnc3ccccc3c2)CC1` [compound 1], the “decrease in activity/potency toward FAAH” value on human FAAH [1] came out at 5 fold. Further, at human sEH [2], the “increase in activity/potency toward sEH” value was 7 fold.
In the case of `NC(=O)c1cccc(-c2cccc(OC(=O)NC3CCCCC3)c2)c1` [URB597, cyclohexyl carbamic acid 3′-carbamoyl-biphenyl-3-yl ester, reference compound], the “other serine hydrolase bands (ABPP)” value with serine hydrolases [3] is reported as “reduced the intensity of a band around 62.5 kDa”. Further, at serine hydrolases [4], the “intensity of the FAAH band (ABPP)” value is “reduced”.
Take `O=C(Nc1ccc(Cl)cc1)N1CCC(Cc2cnc3ccccc3c2)CC1` [compound 2]: the “decrease in activity/potency toward FAAH” value at human FAAH [1] was 3 fold.
As for `COc1ccc(NC(=O)N2CCC(Cc3cnc4ccccc4c3)CC2)cc1` [compound 5], the “increase in activity/potency toward sEH” value on human sEH [2] was 5 fold.
What is called Ki is the dissociation constant of the complex between target and ligand, obtained from inhibition or displacement. Low values mean higher affinity, high ones lower affinity. Broadly, the kinact is the rate constant of inactivation at saturating inhibitor. What is called kinact/KI is the maximal inactivation rate divided by the concentration that gives half of it. One may read the IC50 as the concentration that inhibits the measured activity by half. Higher therefore signals weaker potency. Broadly, the AUC is the area under the concentration-time curve, a measure of exposure. Low values mean less exposure, high ones more exposure. For orientation: Cmax means the highest concentration seen after dosing. The koff is the rate constant with which the complex falls apart. On to `O=C(Nc1ccc(C(F)(F)F)cc1)N1CCC(Cc2cccc(Oc3ccc(C(F)(F)F)cn3)c2)CC1` [compound 13], for which, on human FAAH [5], the Ki came to 0.037 µM, the kinact is 0.000317 s⁻¹ and the kinact/KI was 500000 M⁻¹ s⁻¹. Moreover, in the data set with serine hydrolases [3], the “other serine hydrolase bands (ABPP)” value is “neither 11, 13, 14, 18, nor PF-3845 had any effect on the intensity of other bands”. Moreover, the “intensity of the FAAH band (ABPP)” value on serine hydrolases [4] is “does not appear to fully inhibit the band corresponding to FAAH”. Further, the IC50 on rat FAAH was > 10 µM. The half-maximal inhibitory concentration (IC50) against mouse FAAH is > 10 µM. In data set [6], the AUC came to 0.75 µM·h and the concentration peaked (Cmax) at 65 nM. Further, in data set [7], the AUC came to 0.74 µM·h and the Cmax is 66 nM. Further, the “t1/2 (half-life on the enzyme)” value at human sEH [8] (human sEH) is given as 9.9 min. Moreover, the koff at human sEH [8] (read-out: koff × 10^–3) worked out at 1.2 s⁻¹.
